Source: publication PMC9301635 (ACS Omega, 2022)
Read-outs that look alike come from different tables or passages of the source.

Experiments:
ovine COX-1 = target: T1, ovine COX-1 (Ovis aries, UniProt P05979); experiment: COX Fluorescent Inhibitor Screening Assay Kit; assay type: biochemical; conditions: for % inhibition @ 100 μM COX-1: 100 μM compound
T1 sequence (P05979 25-600): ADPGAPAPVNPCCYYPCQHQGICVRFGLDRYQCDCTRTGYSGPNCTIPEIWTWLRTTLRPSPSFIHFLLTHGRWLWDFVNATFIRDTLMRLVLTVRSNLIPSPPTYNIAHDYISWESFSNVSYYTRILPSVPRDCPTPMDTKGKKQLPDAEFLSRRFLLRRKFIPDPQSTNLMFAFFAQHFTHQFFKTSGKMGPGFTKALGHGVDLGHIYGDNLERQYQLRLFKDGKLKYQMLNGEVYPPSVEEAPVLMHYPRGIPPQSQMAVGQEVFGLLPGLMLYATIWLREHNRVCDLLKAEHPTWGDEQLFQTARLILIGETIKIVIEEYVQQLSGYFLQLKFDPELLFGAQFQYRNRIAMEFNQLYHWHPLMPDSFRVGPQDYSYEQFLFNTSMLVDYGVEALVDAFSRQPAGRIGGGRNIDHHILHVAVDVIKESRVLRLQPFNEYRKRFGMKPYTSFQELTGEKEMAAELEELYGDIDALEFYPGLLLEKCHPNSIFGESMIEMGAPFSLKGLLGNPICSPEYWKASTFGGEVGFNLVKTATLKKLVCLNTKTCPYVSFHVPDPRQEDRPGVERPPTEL

human COX-2 = target: T2, human COX-2 (Homo sapiens, UniProt P35354); experiment: biochemical; assay type: biochemical; conditions: for % inhibition @ 100 μM COX-2: 100 μM compound
T2 sequence (P35354 18-604): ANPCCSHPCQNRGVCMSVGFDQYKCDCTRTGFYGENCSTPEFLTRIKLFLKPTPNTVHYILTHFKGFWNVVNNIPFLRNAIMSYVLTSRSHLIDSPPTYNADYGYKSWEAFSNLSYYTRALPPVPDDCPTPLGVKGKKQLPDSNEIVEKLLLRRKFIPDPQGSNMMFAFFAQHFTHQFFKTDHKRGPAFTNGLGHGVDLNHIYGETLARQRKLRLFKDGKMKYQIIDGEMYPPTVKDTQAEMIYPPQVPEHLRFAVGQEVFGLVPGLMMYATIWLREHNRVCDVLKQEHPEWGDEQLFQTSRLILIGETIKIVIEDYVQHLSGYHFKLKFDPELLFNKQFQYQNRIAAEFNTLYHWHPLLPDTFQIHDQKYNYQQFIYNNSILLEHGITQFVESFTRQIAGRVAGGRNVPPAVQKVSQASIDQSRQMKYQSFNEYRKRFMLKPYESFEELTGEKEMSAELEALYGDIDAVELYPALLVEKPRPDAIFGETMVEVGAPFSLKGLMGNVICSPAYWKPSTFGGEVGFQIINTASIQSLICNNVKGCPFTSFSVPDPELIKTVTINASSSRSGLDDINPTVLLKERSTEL

CT26 [1] = experiment: MTT viability test, CT26; assay type: cell-based, mouse; conditions: read-out: IC50 CT26 MTT
How it was run: (§1)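 Cells were grown in RPMI-1640 with 10% FCS and antibiotics at 37 °C, 5% CO2. Seeding per well was CT26 4 × 10^3, HT-29 1.5 × 10^4, SW480 3 × 10^3 and HCT116 5 × 10^3, with overnight adherence. Test compound came from a 200 mM DMSO stock (≤0.1% DMSO final) and was applied at 0–200 μM for 72 h. Viability was read by MTT or crystal violet, in triplicate.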

CT26 [2] = experiment: Crystal violet; assay type: cell-based, mouse; conditions: read-out: IC50 CT26 CV
How it was run: as §1

HT29 [3] = experiment: MTT viability test, HT29; assay type: cell-based, human; conditions: read-out: IC50 HT29 MTT
How it was run: as §1

HT29 [4] = experiment: Crystal violet; assay type: cell-based, human; conditions: read-out: IC50 HT29 CV
How it was run: as §1

SW480 [5] = experiment: MTT viability test, SW480; assay type: cell-based, human; conditions: read-out: IC50 SW480 MTT
How it was run: as §1

SW480 [6] = experiment: Crystal violet; assay type: cell-based, human; conditions: read-out: IC50 SW480 CV
How it was run: as §1

HCT116 [7] = experiment: MTT viability test, HCT116; assay type: cell-based, human; conditions: read-out: IC50 HCT116 MTT
How it was run: as §1

HCT116 [8] = experiment: Crystal violet; assay type: cell-based, human; conditions: read-out: IC50 HCT116 CV
How it was run: as §1

HCT116 cells [9] = experiment: Caspase activation, ApoStat flow cytometry, HCT116; assay type: cell-based, human; conditions: IC50 dose, 72 h, fluorescence-labeled pan-caspase inhibitor
How it was run: (§2)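 Seeding in six-well plates was HCT116 2 × 10^5/well and SW480 1.5 × 10^5/well. Cells were exposed to test compound (DMSO vehicle, ≤0.1%) for 72 h. They were then stained with the FITC-labelled pan-caspase inhibitor ApoStat according to the manufacturer's protocol. The percentage of caspase-active cells was measured by flow cytometry. Data are representative of three independent experiments.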

SW480 cells [10] = experiment: Caspase activation, ApoStat flow cytometry, SW480; assay type: cell-based, human; conditions: IC50 dose, 72 h, fluorescence-labeled pan-caspase inhibitor
How it was run: as §2

HCT116 cells [11] = experiment: Cell proliferation, CFSE flow cytometry, HCT116; assay type: cell-based, human; conditions: HCT116, IC50 dose, 72 h
How it was run: (§3)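 HCT116 (2 × 10^5/well) or SW480 (1.5 × 10^5/well) cells were prelabelled with 1 μM CFSE in six-well plates. They were then exposed to test compound in culture medium (≤0.1% DMSO) for 72 h. CFSE dilution was measured by flow cytometry. Data are representative of three independent experiments.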

SW480 cells [12] = experiment: Cell proliferation, CFSE flow cytometry, SW480; assay type: cell-based, human; conditions: SW480, IC50 dose, 72 h
How it was run: as §3

HCT116 cells [13] = experiment: ROS/RNS production, DHR flow cytometry, HCT116; assay type: cell-based, human; conditions: HCT116, IC50 dose, 72 h
How it was run: (§4)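 HCT116 (2 × 10^5/well) and SW480 (1.5 × 10^5/well) cells in six-well plates were treated with test compound for 72 h. Treatment was in culture medium containing 1 μM dihydrorhodamine 123 (≤0.1% DMSO). Intracellular ROS/RNS was measured as fluorescence by flow cytometry. Data are representative of three independent experiments.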

SW480 cells [14] = experiment: ROS/RNS production, DHR flow cytometry, SW480; assay type: cell-based, human; conditions: SW480, IC50 dose, 72 h
How it was run: as §4

COX-1 = conditions: read-out: IC50(COX-1) literature value; in blood; cited from earlier work
[15] = system: human breast, bladder, and non-small lung cancer cell lines; conditions: read-out: cytotoxic potential; literature data; cited from earlier work

| % inhibition @ 100 μM COX-1 (ovine COX-1; no BSA) | % inhibition @ 100 μM COX-2 (human COX-2; no BSA) | IC50 (CT26 [1]; 72 h, COX-2 +) | IC50 (CT26 [2]; 72 h, COX-2 +) | IC50 (HT29 [3]; 72 h, COX-2 +) | IC50 (HT29 [4]; 72 h, COX-2 +) | IC50 (SW480 [5]; 72 h, COX-2 –) | IC50 (SW480 [6]; 72 h, COX-2 –) | IC50 (HCT116 [7]; 72 h, COX-2 –) | IC50 (HCT116 [8]; 72 h, COX-2 –) | Molecule | caspase activation, % HCT116 cells (HCT116 cells [9]) | caspase activation, % SW480 cells (SW480 cells [10]) | other results |
| --- | --- | --- | --- | --- | --- | --- | --- | --- | --- | --- | --- | --- | --- |
| 32% | 28% | 38.3 ± 0.4 µM | 47.2 ± 2.3 µM | 45.6 ± 2.7 µM | > 200 µM | 39 ± 1.2 µM | 24 ± 0.8 µM | 34.4 ± 1.8 µM | 35.5 ± 3.1 µM | N-(1,2-Dicarba-closo-dodecaboran-9-yl)-2-benzonitrile [2b] | 1.1% | 3.2% | cell division rate vs untreated cells (HCT116 cells [11]): remarkably lower; cell division rate vs untreated cells (SW480 cells [12]): remarkably lower; ROS/RNS production (HCT116 cells [13]): increased; ROS/RNS production (SW480 cells [14]): increased |
| 7% | – | 72.6 ± 4.5 µM | 137 ± 3.1 µM | 165 ± 0.3 µM | > 200 µM | 77.8 ± 0.4 µM | 76.4 ± 3.5 µM | 67.6 ± 1.3 µM | 77.4 ± 3.4 µM | N-(1,12-Dicarba-closo-dodecaboran-2-yl)-2-benzoic acid [4c] | – | – | – |
| 83% | 76% | 167 ± 8.8 µM | 150 ± 4.9 µM | 141 ± 7.8 µM | 182 ± 1.7 µM | 121 ± 4.5 µM | 84 ± 3.3 µM | 129 ± 10 µM | 115 ± 6 µM | Sodium rac-[N-(7,8-dicarba-closo-dodecaboran-6-yl)-2-benzonitrile] [compound 5] | – | – | IC50 (ovine COX-1; read-out: IC50 COX-1, no BSA): 40 µM; IC50 (human COX-2; read-out: IC50 COX-2, no BSA): 33 µM |
| 12% | – | > 200 µM | > 200 µM | > 200 µM | > 200 µM | > 200 µM | > 200 µM | > 200 µM | > 200 µM | N-(1,12-Dicarba-closo-dodecaboran-2-yl)-2-benzonitrile [4b] | – | – | – |
| – | – | 61.6 ± 0.1 µM | 93.3 ± 5.7 µM | 183 ± 3.7 µM | > 200 µM | 77.6 ± 0.1 µM | 75.6 ± 4 µM | 74.6 ± 4.8 µM | 83.6 ± 3.8 µM | N-(1,2-Dicarba-closo-dodecaboran-9-yl)-2-benzoic acid [2c] | – | – | – |
| 22% | 13% | 22.4 ± 1.7 µM | 37.4 ± 1.2 µM | 46.4 ± 2.9 µM | 116 ± 2.2 µM | 23.8 ± 2.1 µM | 24.9 ± 1.8 µM | 28.2 ± 1.8 µM | 31.8 ± 2.3 µM | N-(1,7-Dicarba-closo-dodecaboran-9-yl)-2-benzonitrile [3b] | 5.6% | 6.8% | cell division rate vs untreated cells (HCT116 cells [11]): remarkably lower; cell division rate vs untreated cells (SW480 cells [12]): remarkably lower |
| – | – | – | – | – | – | – | – | – | – | Cc1cccc(Nc2ccccc2C(=O)O)c1C [compound 1, Mefenamic acid, reference compound] | 0.5% | 5.2% | IC50 (ovine COX-1): 0.12 µM; inhibition plateau COX-1 (ovine COX-1; concentration range between 1 and 100 μM): around 60%; inhibition at 100 µM (ovine COX-1; read-out: % inhibition @ 100 μM COX-1): 59%; IC50 COX-2 (human COX-2): no IC50 value could be determined; inhibition at 100 µM (human COX-2; read-out: % inhibition @ 100 μM COX-2): 20%; IC50 (CT26 [1]; Mus musculus, CT26, 72 h): 114 ± 4.2 µM; IC50 (CT26 [2]; Mus musculus, CT26, 72 h): 163 ± 2 µM; IC50 (HT29 [3]; Homo sapiens, HT-29, 72 h): > 200 µM; IC50 (HT29 [4]; Homo sapiens, HT-29, 72 h): > 200 µM; IC50 (SW480 [5]; Homo sapiens, SW480, 72 h): 104 ± 6.4 µM; IC50 (SW480 [6]; Homo sapiens, SW480, 72 h): 120 ± 6.1 µM; IC50 (HCT116 [7]; Homo sapiens, HCT-116, 72 h): 96.2 ± 7.9 µM; IC50 (HCT116 [8]; Homo sapiens, HCT-116, 72 h): 101 ± 6.5 µM; IC50 (COX-1): 1.94 µM; IC50 [15]: ~20 µM |
| 11% | – | 76.5 ± 2.8 µM | 160 ± 6.6 µM | 184 ± 4.5 µM | > 200 µM | 90.6 ± 3.3 µM | 117 ± 7.9 µM | 93.2 ± 7.6 µM | 147 ± 8.6 µM | N-(1,7-Dicarba-closo-dodecaboran-9-yl)-2-benzoic acid [3c] | – | – | – |
